Source: PubChem BioAssay
Inconclusive results are not listed.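 How the source made its calls, unless noted: active means growth inhibition above 25% in both replicates, a cutoff set 3 SD above the mean; inconclusive means above 25% in only one replicate; inactive means the rest.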

Legend:
[1] = S. cerevisiae growth inhibition in permissive medium (OD615), pilot counter-assay for S. cerevisiae lifespan shortening project, permissive growth control (AID 705); conditions: OD615, 24 h, at 10 µM, hits give high values
How it was run: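 System: Engineered DeaD yeast | Buffer or medium: SC raffinose/galactose permissive medium | Incubation: Cells pre-grown 4 h, then 24 h compound exposure, 30 °C humidified | Measured by: Absorbance (optical density) at 615 nm | Read-out: Reduction in yeast growth (OD615)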

[2] = S. cerevisiae growth inhibition in restrictive medium, OD615, pilot screen, restrictive growth control, yeast lifespan reduction project (AID 706;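 active means growth inhibition above a set limit, 3 SD over mean compound inhibition, in both replicates, cut at about 43% in these data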;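 further: modified DeaD lifespan yeast strain shifted to restrictive glucose medium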); conditions: OD615, 48 h, at 10 µM, hits give high values
How it was run: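 Material: modified S. cerevisiae; Medium: glucose-based CSMM-D restrictive medium; Compound dosing: one concentration, 10 µM final, 0.25% DMSO; Incubation: 48 h compound exposure at 30 °C; Measured by: OD615.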

[3] = doxorubicin toxicity protection in MRP-1 cells – H69AR cells, CellTiter-Glo, duplicate, MRP-1 activator project, pilot screen (AID 807;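 active means viability increase at or above a cutoff of the median across tested compounds plus 3 SD, cut at about 8.5% in these data, passing the limit was not always enough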;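 further: compound pretreatment 18-22 h then 72 h combined with doxorubicin; 0% = doxorubicin alone and 100% = vehicle without doxorubicin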); conditions: H69AR viability with doxorubicin, CellTiter-Glo luminescence; at 10 µM; hits give high values
[4] = viability of HCT116 without oncogenic beta-catenin – human colon tumor cells, pilot screen (AID 823;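 active means cell viability at or below a set limit in both duplicate runs, the limit being the all-compound median minus 4 SD, cut at about 23% in these data, passing the limit was not always enough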;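 further: 0% = wells killed by 20 µM Hyamine and 100% = untreated DMSO cell wells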); conditions: HCT116 beta-catenin knockout viability, CellTiter-Glo, 60 h; at 10 µM; hits give low values
[5] = viability of PTEN-null HCT116 cells – cell-based, HCT116 clonal line, CellTiter-Glo, pilot screen (AID 824;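 active means viability at or below 27.92% in each of two runs, the all-compound median minus 4 SD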;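 further: 0% = 20 µM Hyamine control and 100% = vehicle cell control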); conditions: HCT116 PTEN-deleted viability, 60 h, at 10 µM, hits give low values
[6] = RAM pathway blockade in budding yeast – dse1pr::URA3 reporter, 5-FOA selection, pilot screen (AID 869;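 active means inhibition over a set limit, the all-compound mean plus 3 SD, in both replicate runs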;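 further: 0% = DMSO wells with no growth and 100% = 10 µM 1-NA-PP1 with full growth; RAM network block rescues cells from 5-FOA so hits raise OD615 growth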); conditions: S. cerevisiae dse1pr::URA3 5-FOA growth, OD615, 2 d; at 10 µM; hits give high values; strain carries analog-sensitive mutant Cbk1 kinase
[7] = RAM signaling pathway blockade in yeast – S. cerevisiae, Pdr1DBD-CYC8 efflux-inhibited sensitized strain, primary screen (AID 1298;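 active means RAM network inhibition above 8.4% in each of two replicates, 3 SD over the compound average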;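 further: 0% = DMSO untreated cells without growth and 100% = 10 µM 1-NA-PP1 full growth; higher means more yeast growth rescued from 5-FOA killing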); conditions: S. cerevisiae cbk1-as DSE1-URA3 strain, 5-FOA growth OD615, 2 d; at 50 µM; hits give high values

COc1ccc2cc(S(=O)(=O)N3CCOCC3)ccc2c1
inactive: growth inhibition [1] -11.2% | growth inhibition [2] -7.81% | viability increase [3] -1.77% | viability [4] 94.4% | viability [5] 99.2% | inhibition [6] 0.075% | RAM network inhibition [7] 1.03%

COc1ccc2c(C)cc(=O)oc2c1C
inactive: growth inhibition [1] 2.89% | growth inhibition [2] -2.73% | viability increase [3] -2.26% | viability [4] 102% | viability [5] 94.7% | inhibition [6] 1.96% | RAM network inhibition [7] 5.35%

Cc1c(N2C(=O)CSC23C(=O)Nc2ccccc23)c(=O)n(-c2ccccc2)n1C (configuration not stated)
inactive: growth inhibition [1] -10.1% | growth inhibition [2] -11.7% | viability increase [3] -3.38% | viability [4] 90.4% | viability [5] 91.8% | inhibition [6] 3.84% | RAM network inhibition [7] 3.91%

COc1cc2[nH]c(=O)n(CCCCCC(=O)NCCCN3CCOCC3)c(=O)c2cc1OC
inactive: growth inhibition [1] -9.12% | growth inhibition [2] -24.8% | viability increase [3] -1.27% | viability [4] 97.8% | viability [5] 89.6% | inhibition [6] 0.585% | RAM network inhibition [7] -0.68%

CS(=O)(=O)Nc1cccc2cccnc12
inactive: growth inhibition [1] 5.63% | growth inhibition [2] -1.19% | viability increase [3] -4.19% | viability [4] 50.4% | viability [5] 56.7% | inhibition [6] 2.3% | RAM network inhibition [7] 0.27%

CC(=O)N(c1c(C)n(C)n(-c2ccccc2)c1=O)C1(C(=O)NC2CCCC2)CCCCC1
inactive: growth inhibition [1] -1.1% | growth inhibition [2] -19% | viability increase [3] -1.56% | viability [4] 95.1% | viability [5] 95.8% | inhibition [6] 0.27% | RAM network inhibition [7] -1.24%

Cc1c(NC(=O)OCc2ccccc2)c(=O)n(-c2ccccc2)n1C
inactive: growth inhibition [1] -7.33% | growth inhibition [2] -0.325% | viability increase [3] 0.05% | viability [4] 109% | viability [5] 91.1% | inhibition [6] 1.35% | RAM network inhibition [7] 7.69%

Cc1occc1C(=O)NC1CCCCCC1
inactive: growth inhibition [1] -17.9% | growth inhibition [2] -9.95% | viability increase [3] -0.64% | viability [4] 95.5% | viability [5] 96.6% | inhibition [6] -0.355% | RAM network inhibition [7] -0.22%

O=C(c1csc2c1CCCC2)N1CCCCC1
inactive: growth inhibition [1] 12.4% | growth inhibition [2] 8.33% | viability increase [3] -1.17% | viability [4] 99.2% | viability [5] 102% | inhibition [6] -0.145% | RAM network inhibition [7] 1.12%

COc1ccc(OCC(=O)Nc2cccc(C(C)=O)c2)cc1
inactive: growth inhibition [1] 0.595% | growth inhibition [2] 15.9% | viability increase [3] -0.88% | viability [4] 93.9% | viability [5] 94.6% | inhibition [6] 0.74% | RAM network inhibition [7] 2.7%

O=c1oc2ccccc2n1CCCOc1ccccc1
inactive: growth inhibition [1] 1.24% | growth inhibition [2] -1.04% | viability increase [3] 1.28% | viability [4] 98.1% | viability [5] 96.5% | inhibition [6] 2.02% | RAM network inhibition [7] 1.62%

Cc1cc(C)c2c(=O)[nH]n(C3CCOC(C)(C)C3)c2n1 (configuration not stated)
inactive: growth inhibition [1] -4.97% | growth inhibition [2] -0.145% | viability increase [3] -0.16% | viability [4] 107% | viability [5] 99.8% | inhibition [6] -0.37% | RAM network inhibition [7] 1.49%

CCCCN(CC)CCNC(=O)Cn1cnc2sc(C)c(S(=O)(=O)N3CCOCC3)c2c1=O
inactive: growth inhibition [1] -7.83% | growth inhibition [2] 0.72% | viability increase [3] -0.05% | viability [4] 99.5% | viability [5] 98.4% | inhibition [6] 2.3% | RAM network inhibition [7] 0.78%

CCCc1ccc(OCC(O)CN2CCN(c3ccccc3)CC2)cc1 (configuration not stated)
inactive: growth inhibition [1] 4.55% | growth inhibition [2] 3.57% | viability increase [3] -0.47% | viability [4] 83% | viability [5] 81.6% | inhibition [6] 0.325% | RAM network inhibition [7] 1.55%

CCN(CC)c1ccc(NC(=O)Cn2cc3c(n2)CCC(C)C3)c(C)c1 (configuration not stated)
inactive: growth inhibition [1] 2.12% | growth inhibition [2] 1.57% | viability increase [3] 2.97% | viability [4] 80.4% | viability [5] 76.2% | inhibition [6] 0.835% | RAM network inhibition [7] -1.78%

Cc1cccc(-n2ccnc2SCC(=O)Nc2nnc(C)s2)c1
inactive: growth inhibition [1] -5.12% | growth inhibition [2] 20.3% | viability increase [3] -4.56% | viability [4] 76.9% | viability [5] 72.8% | inhibition [6] 1.13% | RAM network inhibition [7] 6.22%

COc1cccc(C(=O)NCCn2ccc3ccccc32)c1
inactive: growth inhibition [1] -0.9% | growth inhibition [2] -3.15% | viability increase [3] -1.6% | viability [4] 95.3% | viability [5] 90.6% | inhibition [6] 0.825% | RAM network inhibition [7] 2.48%

Cn1c(=O)c2cc(S(=O)(=O)NC(C(=O)NCc3cccnc3)c3ccccc3)ccc2n(C)c1=O (configuration not stated)
inactive: growth inhibition [1] -17% | growth inhibition [2] -18.3% | viability increase [3] -1.54% | viability [4] 91.2% | viability [5] 94.2% | inhibition [6] 1.32% | RAM network inhibition [7] 1.81%

CCOC(=O)CSc1nc2ccccc2c(=O)[nH]1
inactive: growth inhibition [1] -13.4% | growth inhibition [2] -17.3% | viability increase [3] -0.36% | viability [4] 105% | viability [5] 100% | inhibition [6] 1.74% | RAM network inhibition [7] 3.03%

COc1ccc(Br)cc1CNC(=O)C1CCC(=O)N1C(C)C (configuration not stated)
inactive: growth inhibition [1] 6.52% | growth inhibition [2] 4.42% | viability increase [3] -2.9% | viability [4] 91.7% | viability [5] 94.7% | inhibition [6] 1.99% | RAM network inhibition [7] 3.58%

COc1ccc(-c2[nH]ncc2-c2cnc(C)s2)c(O)c1
inactive: growth inhibition [1] -13.3% | growth inhibition [2] -13% | viability increase [3] -1.25% | viability [4] 99.2% | viability [5] 98.9% | inhibition [6] 2% | RAM network inhibition [7] 2.98%

O=C1c2oc3ccc(Cl)cc3c(=O)c2C(c2ccco2)N1CCN1CCOCC1 (configuration not stated)
inactive: growth inhibition [1] -2.05% | growth inhibition [2] -4.56% | viability increase [3] -5.51% | viability [4] 89.6% | viability [5] 90.4% | inhibition [6] 0.415% | RAM network inhibition [7] -1.88%

CC1CCCN(c2nc3c(c(=O)[nH]c(=O)n3C)n2CCSc2ncccn2)C1 (configuration not stated)
inactive: growth inhibition [1] -2.51% | growth inhibition [2] 2.04% | viability increase [3] -3.17% | viability [4] 97% | viability [5] 96.8% | inhibition [6] 1.14% | RAM network inhibition [7] 2.7%

CN1CCN(C(=O)C2CCCCC2C(=O)O)CC1 (configuration not stated)
inactive: growth inhibition [1] 0.81% | growth inhibition [2] -12.5% | viability increase [3] -1.14% | viability [4] 99.4% | viability [5] 99.1% | inhibition [6] 2.02% | RAM network inhibition [7] -0.26%

CCOC(=O)N1CCN(C(=O)Cn2ncc3c2-c2ccccc2OC3)CC1
inactive: growth inhibition [1] -14% | growth inhibition [2] -8.46% | viability increase [3] -1.16% | viability [4] 102% | viability [5] 95.9% | inhibition [6] 0.82% | RAM network inhibition [7] -1.43%

Cc1ccc(C)c(SCC(=O)OCC(=O)Nc2ccc(S(=O)(=O)N3CCOCC3)cc2)c1
inactive: growth inhibition [1] -20.4% | growth inhibition [2] -17.7% | viability increase [3] -1.73% | viability [4] 97.8% | viability [5] 92.9% | inhibition [6] 1.02% | RAM network inhibition [7] 5.86%

COc1ccc(C2CC3CC(c4ccccc4)N2O3)cc1 (configuration not stated)
inactive: growth inhibition [1] -3.88% | growth inhibition [2] -2.38% | viability increase [3] -1.22% | viability [4] 89.3% | viability [5] 93.5% | inhibition [6] 2.11% | RAM network inhibition [7] 4.21%

O=C(NCCn1ccc2ccccc21)c1ccc2c(c1)OCO2
inactive: growth inhibition [1] -2.72% | growth inhibition [2] -4.68% | viability increase [3] 0.1% | viability [4] 101% | viability [5] 94.4% | inhibition [6] 0.58% | RAM network inhibition [7] 6.97%

CCCC12CN3CC(CCC)(CN(C1)C3C(O)C(O)C(O)CO)C2=O (configuration not stated)
inactive: growth inhibition [1] 4.31% | growth inhibition [2] 7.78% | viability increase [3] 0.62% | viability [4] 99.7% | viability [5] 100% | inhibition [6] 1.27% | RAM network inhibition [7] 3.47%

Cc1nc2ccccc2c(=O)n1NC(=O)c1c(O)c2ccccc2n(C)c1=O
inactive: growth inhibition [1] -5.41% | growth inhibition [2] 7.71% | viability increase [3] -2.45% | viability [4] 100% | viability [5] 99% | inhibition [6] 0.995% | RAM network inhibition [7] 0.88%

CC1CC(C)CN(C(=O)CSc2nnc(-c3ccc(F)cc3)o2)C1 (configuration not stated)
inactive: growth inhibition [1] -2.08% | growth inhibition [2] 5.43% | viability increase [3] -0.28% | viability [4] 94.5% | viability [5] 99.8% | inhibition [6] 0.645% | RAM network inhibition [7] 2.78%

O=C1OC(Nc2nc3ccccc3s2)c2ccccc21 (configuration not stated)
inactive: growth inhibition [1] -2.46% | growth inhibition [2] 6.6% | viability increase [3] 0.26% | viability [4] 101% | viability [5] 101% | inhibition [6] 0.67% | RAM network inhibition [7] 0.48%

Clc1ccccc1OCCN1CCCCC1
inactive: growth inhibition [1] -14.4% | growth inhibition [2] -20.6% | viability increase [3] 0.57% | viability [4] 85.5% | viability [5] 96.2% | inhibition [6] 0.6% | RAM network inhibition [7] 6.74%

O=C(CSCC(=O)N1CCOCC1)Nc1ccccc1
inactive: growth inhibition [1] -11.4% | growth inhibition [2] -8.24% | viability increase [3] -0.42% | viability [4] 97.2% | viability [5] 97.8% | inhibition [6] 0.42% | RAM network inhibition [7] 2.75%

Cn1c(=O)oc2cc(S(=O)(=O)NC3CCCc4ccccc43)ccc21 (configuration not stated)
inactive: growth inhibition [1] -25.4% | growth inhibition [2] -11.4% | viability increase [3] -1.98% | viability [4] 92.4% | viability [5] 90.7% | inhibition [6] 3.1% | RAM network inhibition [7] 6.28%

COc1cccc(C2CC(c3ccc(Cl)cc3Cl)n3nc(N)nc3N2)c1 (configuration not stated)
inactive: growth inhibition [1] -1.58% | growth inhibition [2] 18.6% | viability increase [3] 4.01% | viability [4] 90.8% | viability [5] 90.8% | inhibition [6] 1.79% | RAM network inhibition [7] 8.01%
